# In PubChem BioAssay AID493097 (Broad Institute, 2011):
# The source made the active and inactive calls.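 How the source made its calls: active means falling signal with a fitted half-maximal concentration at most ten times the top valid dose; inconclusive means flat fit with 30 to 70 percent inhibition, or a poor fit; inactive means the rest.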
# Test system: not listed separately
# Test: constitutive quorum sensing luminescence reduction – strain BB721, dry powder, set 4, counter-screen for LuxS inhibitor project, dose response (AID 493097)
# Details: Vibrio harveyi BB721 constitutive QS, luminescence, 9 h; at 16 µM (top of the series)
# Procedure, shortened: (§1)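 Incubation: 9 h exposure, 30 °C / System: V. harveyi BB721, constitutive-on quorum sensing / Amount: bacteria seeded at starting optical density OD600 0.0005 / Medium: AB (autoinducer bioassay) growth medium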
row,SMILES,"activity change, negative = inhibition"
1,Cn1cnc(S(=O)(=O)Nc2ccccc2F)c1,6.38% (inactive)
2,Cc1ccccc1NS(=O)(=O)c1cn(C)cn1,5.69% (inactive)
3,COc1ccccc1NS(=O)(=O)c1cn(C)cn1,-0.736% (inactive)
4,CN(C)C(=O)c1ccccc1NS(=O)(=O)c1cn(C)cn1,8.65% (inactive)
5,Cn1cnc(S(=O)(=O)Nc2ccccc2Cl)c1,12.3% (inactive)
6,CC(=O)Nc1ccccc1NS(=O)(=O)c1cn(C)cn1,6.64% (inactive)
7,CCc1ccc(-c2ccc(C(=O)O)n2C)cc1,-7.36% (inactive)

# Test system: Vibrio harveyi BB721 constitutive QS, luminescence, 9 h
# Test: as above
# Details: not given
# Procedure, shortened: as §1
row,SMILES,AC50 [µM]
1,C=Cn1c(C(=O)O)ccc1-c1ccc(CC)cc1,13.1
2,O=S(=O)(Nc1cccnc1)c1ccc(Oc2ccccc2)cc1,0.775
3,O=S(=O)(Nc1ccccn1)c1ccc(Oc2ccccc2)cc1,15.5
4,Cn1cnc(S(=O)(=O)Nc2ccc(OC(F)(F)F)cc2)c1,14.1
5,O=C1C=C/C(=C/Br)O1,3.92
